# Assays:
# [1] = system: SW480; experiment: Cytotoxicity against human SW480 cells after 48 hrs by MTT assay; format: functional, cell-based
# Procedure, shortened: (§1)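 Cells seeded at 5000 to 10 000 per well, exposed to compounds at a range of concentrations for 48 h at 37 °C. MTT then added for 4 h at 37 °C under 5% CO2. Formazan dissolved in 10% SDS and absorbance read at 595 nm. Each concentration tested in triplicate. IC50 derived by the Reed and Muench method, with cisplatin as positive control.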
# [2] = system: A549; experiment: Cytotoxicity against human A549 cells after 48 hrs by MTT assay; format: functional, cell-based; procedure, shortened: as §1
# [3] = Cytotoxicity against human HL60 cells after 48 hrs by MTT assay; format: functional, cell-based, HL-60; procedure, shortened: as §1
# [4] = system: MCF7; experiment: Cytotoxicity against human MCF7 cells after 48 hrs by MTT assay; format: functional, cell-based; procedure, shortened: as §1
# [5] = system: SMMC-7721; experiment: Cytotoxicity against human SMMC7721 cells after 48 hrs by MTT assay; format: functional, cell-based; procedure, shortened: as §1
# [6] = Homo sapiens, SW480, 48 h, read-out: IC50
# [7] = Homo sapiens, A549, 48 h, read-out: IC50
# [8] = Homo sapiens, HL-60, 48 h, read-out: IC50
# [9] = Homo sapiens, MCF7, 48 h, read-out: IC50
# [10] = Homo sapiens, SMMC-7721, 48 h, read-out: IC50
Structure (SMILES),"IC50 [1, 6]","IC50 [2, 7]","IC50 [3, 8]","IC50 [4, 9]","IC50 [5, 10]",IC50 ([1]; sw480),IC50 ([2]; a549),IC50 ([3]; hl-60),IC50 ([4]; mcf7),IC50 ([5]; smmc-7721)
C=C1C(=O)[C@]23[C@H](O)[C@H]1CC[C@H]2[C@@]12C=N[C@@]3(O)[C@@H](O)[C@@H]1C(C)(C)CC[C@@H]2O,> 40 µM,> 40 µM,> 40 µM,> 40 µM,> 40 µM,–,–,–,–,–
C=C1C(=O)OC2CC1C[C@H]1[C@@H]2[C@@]23C=NC1(O)[C@@H](O)[C@@H]2C(C)(C)CC[C@@H]3O,–,–,–,–,–,Not Active,Not Active,Not Active,Not Active,Not Active
C=C1C(=O)O[C@H]2C[C@@H]1C[C@H]1[C@@H]2[C@@]23C(OC)O[C@@]1(O)[C@@H](O)[C@@H]2C(C)(C)CC[C@@H]3O (stereo not given in full),–,–,–,–,–,Active,Active,Active,Active,Active
C=C1C(=O)[C@]23[C@H](O)[C@H]1CC[C@H]2[C@@]12CO[C@]3(O)[C@@H](O)[C@@H]1C(C)(C)CC[C@@H]2O [ORIDONIN],7.2 µM,7.2 µM,7.2 µM,7.2 µM,7.2 µM,–,–,–,–,–

# Reference: ChEMBL document CHEMBL3421599, “Diterpene alkaloids with an aza-ent-kaurane skeleton from Isodon rubescens” (J Nat Prod, 2015)
